Results as given in paper PMC4777260 (Pharmacology Research & Perspectives, 2016).

What was measured:
fXa [1] = assay: Calculated fXa enzyme occupancy; conditions: rat AVS
fXa [2] = conditions: equal fXa occupancy human/rat
PT = assay: Ex vivo prothrombin time; type: in vivo, rat; conditions: plasma collected post-AVS, small molecule study
Method in brief: (§1)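 Rats received a steady-state IV bolus-plus-infusion. A terminal blood sample was taken after the shunt and bleeding procedures into sodium citrate (11 mmol/L final). It was centrifuged at 2500g, 4°C, 15 min. One platelet-poor plasma aliquot was used for clotting times and the other for plasma drug concentration.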

rat fIXa = rat fIXa (Rattus norvegicus, UniProt P16296); assay: fIXa inhibition constant; type: biochemical
fXa [3] = assay: Calculated fXa enzyme occupancy; parameters: species or system human; conditions: C min 107 ng/mL, 5 mg BID SPAF dose
Human fIXa = Human fIXa (Homo sapiens, UniProt P00740); assay: fIXa inhibition constant; type: biochemical
[4] = test system: rat cuticle bleeding time (CBT); assay: Rat cuticle bleeding time; type: in vivo
Method in brief: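 Same anaesthetised, IV bolus-plus-infusion rats as the shunt study. Five minutes after shunt placement, two hind-paw toe cuticles were cut at the quick. The paw was immersed in 37° lactated Ringer's, and time to bleeding cessation was recorded (10 min maximum). A linear model of CBT versus plasma concentration treated 600 s values as right-censored. Median and 5th/95th percentiles were simulated from parameter standard errors.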

[5] = test system: fIIa formation (thrombin generation); assay: Ex vivo thrombin generation assay; type: in vivo, rat; conditions: TF 1, 5, 20 pmol/L trigger
[6] = test system: rat arteriovenous shunt (AVS/thrombosis); assay: Rat arteriovenous shunt; type: in vivo
Method in brief: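 Male Sprague Dawley rats (350–400 g) were anaesthetised with thiobutabarbital. Test compound or vehicle (35% w/v hydroxypropyl-β-cyclodextrin, 10 mmol/L phosphate buffer) was given as an IV bolus plus constant infusion: five doses, n ≥ 10/group, blinded. At 15 min, a carotid–jugular shunt with silk thread ran 15 min. CW = thread weight gain. A vehicle-proportional Imax model was fitted to CW versus plasma concentration.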

[7] = Fraction unbound in plasma by equilibrium dialysis, human; type: in vitro ADME
Method in brief: (§2)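 Plasma fraction unbound was determined by equilibrium dialysis in triplicate. Its standard error fed simulations of clinically relevant concentration ranges.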

aPTT = assay: Ex vivo activated partial thromboplastin time; type: in vivo, rat; conditions: plasma collected post-AVS, small molecule study
Method in brief: as §1

Rat pharmacokinetics = conditions: in vivo
[8] = Fraction unbound in plasma by equilibrium dialysis, rat; type: in vitro ADME
Method in brief: as §2

Sequence of rat fIXa (P16296 228-462 limits assumed): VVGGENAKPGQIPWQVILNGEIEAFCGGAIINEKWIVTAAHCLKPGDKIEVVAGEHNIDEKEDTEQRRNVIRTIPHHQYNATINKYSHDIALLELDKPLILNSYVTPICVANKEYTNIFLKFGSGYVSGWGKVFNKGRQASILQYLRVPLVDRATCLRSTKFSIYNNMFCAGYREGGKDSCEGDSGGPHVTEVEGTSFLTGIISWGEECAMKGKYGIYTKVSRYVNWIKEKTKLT
Sequence of rat fIXa (P16296 40-185 partner limits assumed): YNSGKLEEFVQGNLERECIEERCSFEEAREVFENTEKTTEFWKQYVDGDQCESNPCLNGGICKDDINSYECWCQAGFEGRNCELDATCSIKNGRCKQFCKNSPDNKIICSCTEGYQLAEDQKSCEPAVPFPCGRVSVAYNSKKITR
Sequence of Human fIXa (P00740 227-461 limits assumed): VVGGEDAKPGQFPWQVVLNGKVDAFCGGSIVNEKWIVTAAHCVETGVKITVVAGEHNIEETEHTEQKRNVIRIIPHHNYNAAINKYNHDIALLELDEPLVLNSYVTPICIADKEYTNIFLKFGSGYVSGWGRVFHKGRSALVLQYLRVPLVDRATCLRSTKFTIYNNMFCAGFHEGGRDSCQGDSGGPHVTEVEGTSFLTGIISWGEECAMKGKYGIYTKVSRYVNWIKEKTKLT
Sequence of Human fIXa (P00740 47-191 partner limits assumed): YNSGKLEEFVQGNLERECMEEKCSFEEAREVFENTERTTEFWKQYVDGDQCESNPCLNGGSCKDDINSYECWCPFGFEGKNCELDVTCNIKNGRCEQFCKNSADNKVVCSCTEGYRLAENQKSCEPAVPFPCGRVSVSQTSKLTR

COc1ccc(-n2nc(C(N)=O)c3c2C(=O)N(c2ccc(N4CCCCC4=O)cc2)CC3)cc1 [Apixaban]
fXa EO required to ensure CW <50 mg in all animals (fXa [1]): > 99%
predicted rat equivalent of C avg (fXa [2]): 24 µM
effect on PT (in words) (PT): concentration‐dependent increase
Ki (rat fIXa): > 30 µM
calculated EO achieved at median C min (fXa [3]): 99.2%
Ki (Human fIXa): > 30 µM
animals that reached the limit of the CBT assay (600 sec) ([4]; higher doses): 17
Slope (slope of the drug effect on bleeding time) ([4]; linear PK/PD model of CBT vs rat plasma concentration): 29.6
effect on CBT vs vehicle (in words) ([4]; two effective doses A4, A5): significant prolongation of the CBT
activity in TGA (in words) [5]: activity was constant across the TF concentration tested
target CW corresponding to the apixaban clinical C min ([6]; PK/PD model simulation at rat equivalent of clinical C min): 16 (12–24) mg
CW reduction vs vehicle (in words) ([6]; two highest doses A4 (3/3.75 mg/kg), A5 (8/10.2 mg/kg)): significant CW reduction
I max (maximal inhibition of CW) ([6]; vehicle-proportional Imax PK/PD model of CW vs rat plasma concentration): 0.946
fraction unbound [7]: 0.093 ± 0.013
effect on aPTT (in words) (aPTT): concentration‐dependent increase
clearance (Rat pharmacokinetics): 12 mL/min/kg
half-life (Rat pharmacokinetics): 51.6 min
fraction unbound [8]: 0.019
